Assay results from ChEMBL document CHEMBL3085701, “Optimization of novel indole-2-carboxamide inhibitors of neurotropic alphavirus replication” (J Med Chem, 2013).

Assays:
[1] = tested on: Western equine encephalitis virus; experiment: Antiviral activity against Western equine encephalomyelitis virus infected in human BE(2)-C cells assessed as inhibition of viral RNA replication after 18 to 20 hrs by luciferase reporter gene assay; format: functional, cell-based
[2] = target: MDR1 (ABCB1, P-glycoprotein) (Homo sapiens, UniProt P08183); experiment: Inhibition of human MDR1 expressed in MDCK2 cells assessed as increase of rhodamine 123 uptake at 30 uM up to 240 mins relative to control; format: ADME, cell-based, MDCK-II; settings: MDCK2 cells expressing human MDR1, probe rhodamine 123
How it was run: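 Confluent MDR1-MDCKII cells (human Pgp-transfected) given fresh DMEM with 10 μM rhodamine 123, plus vehicle, tariquidar (5 μM) or compound (30 μM). Uptake at 37°C from 1 to 240 min, stopped by ice-cold PBS washes. Fluorescence read at ex 525/em 560-640 nm. Result expressed as % of same-day tariquidar effect, (Cav−Cveh)*100/(Ctar−Cveh). Triplicates on ≥3 occasions.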

[3] = Kinetic solubility of the compound; format: physicochemical
[4] = Cytotoxicity against human BE(2)-C cells after 18 to 20 hrs by MTT assay; format: cell-based
[5] = Half life in Balb-C mouse liver microsomes; format: ADME, Microsome
How it was run: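 Compound incubated with Balb-C mouse liver microsomes, and half-life determined for oxidative metabolism. Values are means of ≥2 independent incubations.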

[6] = Cytotoxicity against human BE(2)-C cells assessed as cell viability at 25 uM after 24 hrs by MTT assay relative to control; format: cell-based; settings: read-out: Activity
Fort Morgan virus = experiment: Antiviral activity against Fort Morgan virus infected in human BE(2)-C cells assessed as reduction of viral titer at 25 uM after 24 hrs by plaque reduction assay (reference value: 47.1 +/- 10.5 x 10^6 pfu/ml); format: functional

Chain of MDR1 (ABCB1, P-glycoprotein) (P08183 whole entry): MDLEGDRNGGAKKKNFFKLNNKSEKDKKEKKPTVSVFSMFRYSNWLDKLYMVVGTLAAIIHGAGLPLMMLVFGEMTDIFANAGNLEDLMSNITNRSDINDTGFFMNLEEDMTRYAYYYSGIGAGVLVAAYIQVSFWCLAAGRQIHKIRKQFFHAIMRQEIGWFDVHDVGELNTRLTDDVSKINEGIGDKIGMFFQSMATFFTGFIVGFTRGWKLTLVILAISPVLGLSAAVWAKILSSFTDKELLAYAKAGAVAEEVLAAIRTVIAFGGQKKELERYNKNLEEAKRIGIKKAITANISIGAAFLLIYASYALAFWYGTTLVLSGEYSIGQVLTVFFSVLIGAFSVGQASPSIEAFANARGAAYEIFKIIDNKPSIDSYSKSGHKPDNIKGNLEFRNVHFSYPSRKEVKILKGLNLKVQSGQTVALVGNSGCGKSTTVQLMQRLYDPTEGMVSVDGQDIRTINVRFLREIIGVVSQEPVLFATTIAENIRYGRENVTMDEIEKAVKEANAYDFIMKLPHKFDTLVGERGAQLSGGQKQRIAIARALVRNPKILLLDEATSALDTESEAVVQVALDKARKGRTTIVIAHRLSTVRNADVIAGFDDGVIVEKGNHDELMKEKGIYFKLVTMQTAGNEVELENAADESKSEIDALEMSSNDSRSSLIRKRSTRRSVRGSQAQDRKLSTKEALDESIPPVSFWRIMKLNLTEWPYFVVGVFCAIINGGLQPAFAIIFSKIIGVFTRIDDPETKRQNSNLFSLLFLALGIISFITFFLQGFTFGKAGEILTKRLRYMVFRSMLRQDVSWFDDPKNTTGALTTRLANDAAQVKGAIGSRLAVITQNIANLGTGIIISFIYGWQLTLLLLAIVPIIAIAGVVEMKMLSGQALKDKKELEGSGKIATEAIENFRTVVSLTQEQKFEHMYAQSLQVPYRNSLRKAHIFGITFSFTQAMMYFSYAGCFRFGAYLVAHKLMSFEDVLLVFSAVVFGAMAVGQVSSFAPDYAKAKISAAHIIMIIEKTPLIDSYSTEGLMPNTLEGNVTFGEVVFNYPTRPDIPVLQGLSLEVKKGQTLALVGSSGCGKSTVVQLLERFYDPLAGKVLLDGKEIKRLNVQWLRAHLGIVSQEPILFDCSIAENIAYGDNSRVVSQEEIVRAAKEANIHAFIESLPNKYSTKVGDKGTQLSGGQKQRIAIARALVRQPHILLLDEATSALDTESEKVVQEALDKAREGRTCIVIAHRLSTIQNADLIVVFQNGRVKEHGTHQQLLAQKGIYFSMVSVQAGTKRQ

Row | Structure (SMILES) | IC50 [1] | inhibition at 4 h, 30 µM [2] | CC50 ([4]; BE(2)-C cells) | CC50 ([4]; be(2)-c) | further results
1 | O=C(NCc1ccco1)C1CCN(C(=O)c2cc3sccc3n2Cc2ccc(F)cc2)CC1 | 23.7 µM |  |  |  | 
2 | O=C(NCc1ccncc1)C1CCN(C(=O)c2cc3ccccc3n2Cc2ccc(Cl)cc2)CC1 | 6.8 µM | 25.9% | > 100 µM |  | Kinetic_solubility [3]: 31 µM
3 | O=C(NCc1cccnc1)C1CCN(C(=O)c2cc3ccccc3n2Cc2ccc(Cl)cc2)CC1 | 11.4 µM |  |  |  | 
4 | O=C(NCCc1ccncc1)C1CCN(C(=O)NCCc2ccc(Cl)cc2)CC1 | 40.9 µM |  | > 100 µM |  | Kinetic_solubility [3]: 250 µM
5 | Cn1c(C(=O)N2CCC(C(=O)NCCc3ccncc3)CC2)cc2ccccc21 | > 50 µM |  | > 50 µM |  | 
6 | O=C(NCCc1ccncc1)C1CCN(C(=O)c2cc3ccccc3n2Cc2ccccc2)CC1 | 1.6 µM | 11.7% |  | 45.6 µM | t1/2 [5]: 77.9 min; Kinetic_solubility [3]: 31 µM; viability at 24 h, 25 µM [6]: 79.4%; Activity (Fort Morgan virus): 6.8 ×10⁶ PFU/ml
7 | O=C(NCCc1ccncc1)C1CCN(C(=O)c2cc3ccc(F)cc3n2Cc2ccc(Cl)cc2)CC1 | 0.6 µM | 30.8% |  | 43.1 µM | viability at 24 h, 25 µM [6]: 69.2%; Activity (Fort Morgan virus): 1.6 ×10⁶ PFU/ml
8 | O=C(NCCc1ccncc1)C1CCN(C(=O)c2cc3cc(F)ccc3n2Cc2ccc(Cl)cc2)CC1 | 0.9 µM | 42.6% |  | 52.5 µM | Kinetic_solubility [3]: 31 µM
9 | O=C(NCCc1ccncc1)C1CCN(C(=O)c2cc(F)cn2Cc2ccc(Cl)cc2)CC1 | 0.9 µM |  |  | 8 µM | Kinetic_solubility [3]: 125 µM
10 | CC(C)c1ccc(CCNC(=O)C2CCN(C(=O)c3cc4ccccc4n3Cc3ccc(Cl)cc3)CC2)cc1 | 10.8 µM |  |  | 27.2 µM | 
11 | O=C(c1cc2ccccc2n1Cc1ccc(Cl)cc1)N1CCC(C(=O)N2CCC[C@H]2CO)CC1 | 30.6 µM |  |  | 98.9 µM | 
12 | CN(C)C(=O)C1CCN(C(=O)c2cc3ccccc3n2Cc2ccc(Cl)cc2)CC1 | 10.5 µM | 23.2% | > 100 µM |  | Kinetic_solubility [3]: 62 µM
13 | O=C(c1cc2ccccc2n1Cc1ccc(Cl)cc1)N1CCC(C(=O)N2CCCC2)CC1 | 22.2 µM |  |  | 65.6 µM | 
14 | O=C(c1cc2ccccc2n1Cc1ccc(Cl)cc1)N1CCC(C(=O)N2CCOCC2)CC1 | 12.8 µM |  | > 100 µM |  | 
15 | CN(Cc1ccccc1)C(=O)C1CCN(C(=O)c2cc3ccccc3n2Cc2ccc(Cl)cc2)CC1 | 16.9 µM |  |  | 87 µM | 
16 | CN(Cc1ccccc1)C(=O)C1CCN(C(=O)c2cc3ccccc3n2Cc2ccc([N+](=O)[O-])cc2)CC1 | 61.3 µM |  | > 100 µM |  | 
17 | CN(Cc1ccccc1)C(=O)C1CCN(C(=O)c2cc3ccccc3n2Cc2ccc(C#N)cc2)CC1 | 95.9 µM |  | > 100 µM |  | 
18 | COc1ccc(Cn2c(C(=O)N3CCC(C(=O)N(C)Cc4ccccc4)CC3)cc3ccccc32)cc1 | 16.5 µM |  |  | 99.2 µM | 
19 | CC(=O)n1c(C(=O)N2CCC(C(=O)N(C)Cc3ccccc3)CC2)cc2ccccc21 | > 50 µM |  | > 50 µM |  | 
20 | COCCn1c(C(=O)N2CCC(C(=O)N(C)Cc3ccccc3)CC2)cc2ccccc21 | > 50 µM |  | > 50 µM |  | 
21 | CC(C)Cn1c(C(=O)N2CCC(C(=O)N(C)Cc3ccccc3)CC2)cc2ccccc21 | 27.9 µM |  |  | 58.2 µM | 
22 | CN(Cc1ccccc1)C(=O)C1CCN(C(=O)c2cc3ccccc3n2Cc2ccccc2)CC1 | 17 µM |  |  | 64.8 µM | 

Row | Structure (SMILES) | IC50 [1] | inhibition at 4 h, 30 µM [2] | CC50 ([4]; BE(2)-C cells) | CC50 ([4]; be(2)-c) | further results
23 | CN(Cc1ccccc1)C(=O)C1CCN(C(=O)c2cc3ccccc3n2Cc2ccncc2)CC1 | 24.2 µM |  |  | 80.3 µM | 
24 | CN(Cc1ccccc1)C(=O)C1CCN(C(=O)c2cc3ccccc3n2Cc2ccc(C(F)(F)F)cc2)CC1 | 35.1 µM |  |  | 90.3 µM | 
25 | O=C(NCCc1ccncc1)C1CCN(C(=O)c2nccn2Cc2ccc(Cl)cc2)CC1 | > 50 µM | 0.13% | > 50 µM |  | solubility kinetic ([3]; read-out: Kinetic_solubility): > 500 µM
26 | O=C(NCCc1ccncc1)C1CCN(C(=O)c2nc3ccccc3n2Cc2ccc(Cl)cc2)CC1 | 4.1 µM | 6.9% |  | 74.6 µM | t1/2 [5]: 43 min; Kinetic_solubility [3]: 63 µM; viability at 24 h, 25 µM [6]: 69.7%; Activity (Fort Morgan virus): 16.4 ×10⁶ PFU/ml
27 | O=C(NCc1ccccc1)C1CCN(C(=O)c2cc3ccccc3n2Cc2ccc(Cl)cc2)CC1 | 15.6 µM |  |  |  | 
28 | C[C@@H](NC(=O)C1CCN(C(=O)c2cc3ccccc3n2Cc2ccc(Cl)cc2)CC1)c1ccncc1 | 0.6 µM | 35.9% |  | 92.3 µM | t1/2 [5]: 23.4 min; viability at 24 h, 25 µM [6]: 65.5%; Activity (Fort Morgan virus): 6.4 ×10⁶ PFU/ml
29 | CN1CCN(C(=O)C2CCN(C(=O)c3cc4ccccc4n3Cc3ccc(Cl)cc3)CC2)CC1 | 31.4 µM |  |  | 75.6 µM | 
30 | CN1CCC(CNC(=O)C2CCN(C(=O)c3cc4ccccc4n3Cc3ccc(Cl)cc3)CC2)CC1 | > 50 µM |  | > 50 µM |  | 
31 | Cn1ccc(CNC(=O)C2CCN(C(=O)c3cc4ccccc4n3Cc3ccc(Cl)cc3)CC2)n1 | 76.9 µM |  | > 100 µM |  | 
32 | Cn1cnc(CNC(=O)C2CCN(C(=O)c3cc4ccccc4n3Cc3ccc(Cl)cc3)CC2)c1 | > 50 µM |  | > 50 µM |  | 
33 | O=C(NCCc1cccnc1)C1CCN(C(=O)c2cc3ccccc3n2Cc2ccc(Cl)cc2)CC1 | 5.3 µM | 30.1% |  | 39.4 µM | 
34 | O=C(NCCc1ccccn1)C1CCN(C(=O)c2cc3ccccc3n2Cc2ccc(Cl)cc2)CC1 | 22.4 µM | 21.9% |  | 86.2 µM | 
35 | O=C(NCCCc1ccncc1)C1CCN(C(=O)c2cc3ccccc3n2Cc2ccc(Cl)cc2)CC1 | 31.9 µM | 35.2% |  | 71.5 µM | Kinetic_solubility [3]: 16 µM
36 | CC(CNC(=O)C1CCN(C(=O)c2cc3ccccc3n2Cc2ccc(Cl)cc2)CC1)c1ccncc1 (stereo unspecified) | 1.7 µM | 25.4% |  | 98.2 µM | viability at 24 h, 25 µM [6]: 74%; Activity (Fort Morgan virus): 13.3 ×10⁶ PFU/ml
37 | CC(C)(Cc1ccncc1)NC(=O)C1CCN(C(=O)c2cc3ccccc3n2Cc2ccc(Cl)cc2)CC1 | 19.3 µM |  | 43.6 µM |  | 
38 | CN(CCc1ccncc1)C(=O)C1CCN(C(=O)c2cc3ccccc3n2Cc2ccc(Cl)cc2)CC1 | 1.6 µM | 72% |  | 47.9 µM | 
39 | O=C(NCC1COc2cnccc21)C1CCN(C(=O)c2cc3ccccc3n2Cc2ccc(Cl)cc2)CC1 (stereo unspecified) | 3.6 µM | 47% |  | 75.8 µM | 
40 | O=C(NCCn1ccnc1)C1CCN(C(=O)c2cc3ccccc3n2Cc2ccc(Cl)cc2)CC1 | 4.9 µM | 15.1% |  | 99.6 µM | t1/2 [5]: 14.3 min; Kinetic_solubility [3]: 31 µM; viability at 24 h, 25 µM [6]: 70.3%; Activity (Fort Morgan virus): 15.8 ×10⁶ PFU/ml
41 | COc1cccc(CCNC(=O)C2CCN(C(=O)c3cc4ccccc4n3Cc3ccc(Cl)cc3)CC2)c1 | 11.1 µM |  | > 100 µM |  | 
42 | O=C(NCCc1ccc(F)cc1)C1CCN(C(=O)c2cc3ccccc3n2Cc2ccc(Cl)cc2)CC1 | 21.4 µM |  |  | 18.6 µM | 
43 | COc1ccc(CCNC(=O)C2CCN(C(=O)c3cc4ccccc4n3Cc3ccc(Cl)cc3)CC2)cc1 | 15.5 µM |  |  | 11.3 µM | 
44 | O=C(NCCc1ccc(Cl)cc1)C1CCN(C(=O)c2cc3ccccc3n2Cc2ccc(Cl)cc2)CC1 | 8.1 µM |  |  | 40.4 µM | 
